Results reported in ChEMBL document CHEMBL1152473, “Synthesis, characterization and antibacterial activity of some triazole Mannich bases carrying diphenylsulfone moieties” (2009).
Values after ≈ are worked out from the molar mass of the structure shown. Active and inactive are the calls of the source. The rule behind the calls is not given here.

Assays:
Format in all cases: functional
[1] = system: Enterococcus faecalis; experiment: Antibacterial activity against Enterococcus faecalis ATCC 19433 after 18 to 24 hrs by liquid broth method
Summary of the method: (§1)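 Serial two-fold dilution in liquid broth in 96-well plates. Compounds were added from DMSO stock solutions to give final levels of 1024, 512, 256, 128, 64, 32, 16, 8, 4 and 2 (unit as printed unclear). Plates were incubated at 37 °C for 18–24 h.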

[2] = system: Acinetobacter baumannii; experiment: Antibacterial activity against Acinetobacter baumannii ATCC 19606 after 18 to 24 hrs by liquid broth method; conditions: ATCC 19606 = CIP 70.34 = JCM 6841; summary of the method: as §1
[3] = system: Bacillus subtilis; experiment: Antibacterial activity against Bacillus subtilis ATCC 6633 after 18 to 24 hrs by liquid broth method; summary of the method: as §1
[4] = system: Staphylococcus epidermidis; experiment: Antibacterial activity against Staphylococcus epidermidis ATCC 14990 after 18 to 24 hrs by liquid broth method; summary of the method: as §1
[5] = system: Staphylococcus aureus; experiment: Antibacterial activity against Staphylococcus aureus ATCC 12600 after 18 to 24 hrs by liquid broth method; summary of the method: as §1
[6] = system: Pseudomonas aeruginosa; experiment: Antibacterial activity against Pseudomonas aeruginosa ATCC 9027 after 18 to 24 hrs by liquid broth method; summary of the method: as §1
[7] = system: Citrobacter freundii; experiment: Antibacterial activity against Citrobacter freundii ATCC 8090 after 18 to 24 hrs by liquid broth method; summary of the method: as §1

Row | MIC [1] | MIC [2] [µg/mL] | MIC [3] | MIC [4] | MIC [5] | MIC [6] | MIC [7] | Structure (SMILES)
1 | inactive | 512 (≈ 1130 µM) | inactive | 1020 µg/mL (≈ 2250 µM) | 1020 µg/mL (≈ 2250 µM) | 512 µg/mL (≈ 1130 µM) | inactive | O=S(=O)(c1ccc(Cl)cc1)c1ccc(-c2n[nH]c(=S)n2/N=C/c2ccccc2)cc1
2 | > 1020 µg/mL | 1020 (≈ 1820 µM) | 512 µg/mL (≈ 910 µM) | inactive | 1020 µg/mL (≈ 1820 µM) | > 1020 µg/mL | inactive | CN(C)c1ccc(/C=N/n2c(-c3ccc(S(=O)(=O)c4ccccc4)cc3)nn(CN3CCOCC3)c2=S)cc1
3 | inactive | 512 (≈ 1100 µM) | 64 µg/mL (≈ 138 µM) | inactive | 1020 µg/mL (≈ 2210 µM) | > 1020 µg/mL | inactive | CN(C)c1ccc(/C=N/n2c(-c3ccc(S(=O)(=O)c4ccccc4)cc3)n[nH]c2=S)cc1
4 | inactive | 128 (≈ 349 µM) | 1020 µg/mL (≈ 2790 µM) | 512 µg/mL (≈ 1400 µM) | 1020 µg/mL (≈ 2790 µM) | inactive | 1020 µg/mL (≈ 2790 µM) | Nn1c(-c2ccc(S(=O)(=O)c3ccc(Cl)cc3)cc2)n[nH]c1=S
5 | 512 µg/mL (≈ 953 µM) | > 1020 | > 1020 µg/mL | inactive | inactive | > 1020 µg/mL | 256 µg/mL (≈ 476 µM) | CCCn1c(-c2ccc(S(=O)(=O)c3ccc(Br)cc3)cc2)nn(CN2CCOCC2)c1=S
6 | 512 µg/mL (≈ 924 µM) | 1020 (≈ 1850 µM) | inactive | inactive | 1020 µg/mL (≈ 1850 µM) | 1020 µg/mL (≈ 1850 µM) | inactive | O=S(=O)(c1ccc(Cl)cc1)c1ccc(-c2nn(CN3CCOCC3)c(=S)n2/N=C/c2ccccc2)cc1
7 | 1020 µg/mL (≈ 1970 µM) | > 1020 | 512 µg/mL (≈ 985 µM) | inactive | 512 µg/mL (≈ 985 µM) | > 1020 µg/mL | > 1020 µg/mL | O=S(=O)(c1ccccc1)c1ccc(-c2nn(CN3CCOCC3)c(=S)n2/N=C/c2ccccc2)cc1
8 | 512 µg/mL (≈ 1000 µM) | 512 (≈ 1000 µM) | 1020 µg/mL (≈ 2010 µM) | inactive | 512 µg/mL (≈ 1000 µM) | 512 µg/mL (≈ 1000 µM) | > 1020 µg/mL | O=S(=O)(c1ccccc1)c1ccc(-c2nn(CN3CCOCC3)c(=S)n2/N=C/c2ccco2)cc1
9 | > 1020 µg/mL | 1020 (≈ 2340 µM) | 1020 µg/mL (≈ 2340 µM) | inactive | 256 µg/mL (≈ 584 µM) | inactive | 256 µg/mL (≈ 584 µM) | CCCn1c(S)nnc1-c1ccc(S(=O)(=O)c2ccc(Br)cc2)cc1
10 | inactive | > 1020 | inactive | > 1020 µg/mL | 512 µg/mL (≈ 1220 µM) | 1020 µg/mL (≈ 2440 µM) | inactive | O=S(=O)(c1ccccc1)c1ccc(-c2n[nH]c(=S)n2/N=C/c2ccccc2)cc1
11 | 1020 µg/mL (≈ 2230 µM) | > 1020 | > 1020 µg/mL | > 1020 µg/mL | inactive | > 1020 µg/mL | 512 µg/mL (≈ 1120 µM) | CCCn1c(-c2ccc(S(=O)(=O)c3ccccc3)cc2)nn(CN2CCOCC2)c1=S
12 | > 1020 µg/mL | > 1020 | 1020 µg/mL (≈ 2600 µM) | inactive | 512 µg/mL (≈ 1300 µM) | inactive | 512 µg/mL (≈ 1300 µM) | CCCn1c(S)nnc1-c1ccc(S(=O)(=O)c2ccc(Cl)cc2)cc1
13 | inactive | 1020 (≈ 2200 µM) | 512 µg/mL (≈ 1100 µM) | inactive | 256 µg/mL (≈ 550 µM) | 512 µg/mL (≈ 1100 µM) | inactive | O=[N+]([O-])c1cccc(/C=N/n2c(-c3ccc(S(=O)(=O)c4ccccc4)cc3)n[nH]c2=S)c1
14 | 1020 µg/mL (≈ 1810 µM) | 512 (≈ 907 µM) | 1020 µg/mL (≈ 1810 µM) | inactive | 512 µg/mL (≈ 907 µM) | 1020 µg/mL (≈ 1810 µM) | inactive | O=[N+]([O-])c1cccc(/C=N/n2c(-c3ccc(S(=O)(=O)c4ccccc4)cc3)nn(CN3CCOCC3)c2=S)c1
15 | inactive | 256 (≈ 568 µM) | 128 µg/mL (≈ 284 µM) | inactive | 128 µg/mL (≈ 284 µM) | 512 µg/mL (≈ 1140 µM) | inactive | COc1ccccc1/C=N/n1c(-c2ccc(S(=O)(=O)c3ccccc3)cc2)n[nH]c1=S
16 | > 1020 µg/mL | 512 (≈ 1540 µM) | 1020 µg/mL (≈ 3080 µM) | 128 µg/mL (≈ 385 µM) | 512 µg/mL (≈ 1540 µM) | > 1020 µg/mL | > 1020 µg/mL | Nn1c(-c2ccc(S(=O)(=O)c3ccccc3)cc2)n[nH]c1=S
17 | > 1020 µg/mL | > 1020 | > 1020 µg/mL | > 1020 µg/mL | > 1020 µg/mL | > 1020 µg/mL | > 1020 µg/mL | CCCn1c(S)nnc1-c1ccc(S(=O)(=O)c2ccccc2)cc1
18 | 1020 µg/mL (≈ 2080 µM) | > 1020 | > 1020 µg/mL | inactive | inactive | > 1020 µg/mL | 256 µg/mL (≈ 519 µM) | CCCn1c(-c2ccc(S(=O)(=O)c3ccc(Cl)cc3)cc2)nn(CN2CCOCC2)c1=S
19 | inactive | 128 (≈ 312 µM) | inactive | inactive | 512 µg/mL (≈ 1250 µM) | 256 µg/mL (≈ 624 µM) | inactive | O=S(=O)(c1ccccc1)c1ccc(-c2n[nH]c(=S)n2/N=C/c2ccco2)cc1
20 | > 1020 µg/mL | 512 (≈ 931 µM) | 512 µg/mL (≈ 931 µM) | inactive | 512 µg/mL (≈ 931 µM) | > 1020 µg/mL | inactive | COc1ccccc1/C=N/n1c(-c2ccc(S(=O)(=O)c3ccccc3)cc2)nn(CN2CCOCC2)c1=S

Row | Structure (SMILES) | MIC [1] | MIC [2] [µg/mL] | MIC [3] | MIC [4] | MIC [5] | MIC [6] | MIC [7]
21 | O=C(N[C@H](CO)[C@H](O)c1ccc([N+](=O)[O-])cc1)C(Cl)Cl [CHLORAMPHENICOL] | 64 µg/mL (≈ 198 µM) | 128 (≈ 396 µM) | 64 µg/mL (≈ 198 µM) | 64 µg/mL (≈ 198 µM) | 64 µg/mL (≈ 198 µM) | 64 µg/mL (≈ 198 µM) | 128 µg/mL (≈ 396 µM)
